Assay results from different studies.
Target: Aurora kinase C (AURKC, Homo sapiens, UniProt Q9UQB9)
One construct used (Q9UQB9 1-309): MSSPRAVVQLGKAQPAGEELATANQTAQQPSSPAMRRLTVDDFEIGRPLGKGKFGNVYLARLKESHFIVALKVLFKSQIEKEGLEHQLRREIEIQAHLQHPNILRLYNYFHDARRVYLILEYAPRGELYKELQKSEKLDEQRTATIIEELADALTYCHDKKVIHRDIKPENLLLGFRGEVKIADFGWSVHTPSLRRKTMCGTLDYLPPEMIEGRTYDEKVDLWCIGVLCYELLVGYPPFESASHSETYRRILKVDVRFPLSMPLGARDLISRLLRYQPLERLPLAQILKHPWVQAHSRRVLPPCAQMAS

| Compound | assay | setting | measurement | result |
| --- | --- | --- | --- | --- |
| O=C(O)[C@H]1[C@H](Cn2nnc3ccccc3c2=O)CC[C@@H]1C(=O)c1ccc(OCCC2CCOCC2)cc1 | cell-free assay, competition with immobilised ligand | 1 µM | remaining binding | 79% |
| Cc1sc(C(=O)NC2COC2)cc1-n1cc(NC(=O)Nc2c(F)cccc2Cl)cn1 | enzyme activity, inhibitor | 10 µM | remaining activity | 104% |
| CC(=O)N1CCC(c2ccc(C(=O)NC3=NCCN3)cc2C(F)(F)F)CC1 | cell-free assay, competition with immobilised ligand | 1 µM | remaining binding | 100% |
| O=C1NC(=O)c2cc(Nc3ccc(F)cc3)c(Nc3ccc(F)cc3)cc21 | cell-free assay | 0.5 µM | remaining signal | 90.8% |
| CC1=C(C#N)[C@@H](c2ccc3[nH]nc(C)c3c2)C(C#N)=C(c2ccc(Cl)cc2)N1 | cell-free assay, competition with immobilised ligand | 1 µM | remaining binding | 100% |
| CC(C)(C)c1nc2c(s1)c1nc(N)ncc1c1ccc(NS(=O)(=O)c3c(F)cccc3F)c(F)c12 | enzyme activity, inhibitor, radiometric | 1 µM | remaining activity | 104% |
| Cc1ccc(C(=O)NCc2ccsc2)cc1C#Cc1cn(C(C)C)c2ncnc(N)c12 | enzyme activity, inhibitor | 1 µM | activity vs control | 81% |
| Cc1ccc(NC(=O)c2ccc(C)c(C(F)(F)F)c2)cc1C#Cc1nn(C2CCC(O)CC2)c2ncnc(N)c12 (centres unmarked) | cell-free assay | 10 µM | remaining signal | 101% |
| CN1CC(Oc2cnc(C#N)cc2-c2ccn3nc(NC(=O)C4CC4)cc3c2)C1 | enzyme activity, inhibitor | 1 µM | inhibition | 3% |
| COc1cc2ncnc(Nc3ccc(Oc4ccccc4)cc3C)c2cc1OC | enzyme activity, inhibitor | 1 µM | inhibition | 1% |
| O=c1c2ccccc2[nH]c(=S)n1CCN1CCC(=C(c2ccc(F)cc2)c2ccc(F)cc2)CC1 | enzyme activity, inhibitor | 0.5 µM | remaining activity | 99.4% |
| O=C(NS(=O)(=O)c1ccc(NCC2CCOCC2)c([N+](=O)[O-])c1)c1ccc(N2CCN(Cc3ccc(C(F)(F)F)cc3-c3ccc(Cl)cc3)CC2)cc1Oc1cnc2[nH]ccc2c1 | cell-free assay, competition with immobilised ligand | 1 µM | remaining binding | 97% |
| CC(C)(O)[C@H]1CC[C@H](Nc2ccc3ncc(-c4cccc(C(F)(F)F)c4)n3n2)CC1 | enzyme activity, inhibitor | 1 µM | remaining activity | 88.5% |
| CNC(=O)c1cc(Oc2ccc(NC(=O)Nc3ccc(Cl)c(C(F)(F)F)c3)cc2)ccn1 | cell-free assay | 0.5 µM | remaining signal | 106% |
| CCC(=O)N[C@H]1CC[C@@H](C(=O)N(C)c2ccc(-c3nc4ccccc4o3)cc2)C1 | cell-free assay, competition with immobilised ligand | 1 µM | remaining binding | 100% |
| CNc1cccc2cc(C(=O)Nc3ccc(C(=O)O)cc3)c(=O)[nH]c12 | enzyme activity, inhibitor | 10 µM | inhibition | -7.3% |
| Cc1cnc(NC2CCOCC2)nc1-n1cnc(C(=O)NC(CN)c2cc(F)cc(Cl)c2)c1 (centres unmarked) | enzyme activity, inhibitor, radiometric | 1 µM | remaining activity | 67% |
| CCCCN(CCCC)C(=O)CN1C[C@H](c2cc(OC)c3c(c2)OCO3)[C@@H](C(=O)O)[C@@H]1CC(C)(C)CCC | cell-free assay, competition with immobilised ligand | 1 µM | remaining binding | 100% |
| CCN(CC)CCNC(=O)c1c(C)[nH]c(/C=C2\C(=O)Nc3ccc(Cl)cc32)c1C | enzyme activity, inhibitor | 0.5 µM | remaining activity | 74.7% |
| COc1cc2nccc(Oc3ccc(NC(=O)c4c5n(n(-c6ccc(F)cc6)c4=O)CCCC5)cc3)c2cc1OC | enzyme activity, inhibitor | 0.1 µM | inhibition | 24% |
